Data as given in ChEMBL document CHEMBL4622920, “Synthesis and evaluation of heterocycle structures as potential inhibitors of Mycobacterium tuberculosis UGM” (Bioorg Med Chem, 2020).
pKd: −log10 of the molar value. In brackets after ≈: the same amount, converted by molar mass. Activity calls are given as the source filed them. The calls are words filed in the database; no cut-off is given here.

Experiments:
[1] = Displacement of UDP-fluorescein from non-reduced form of Mycobacterium tuberculosis UDP-galactopyranose mutase by fluorescence polarization assay
Procedure, shortened: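 Recombinant Mt UGM (pET-29b construct) used dialysed and non-reduced at 580 nM. UDP-fluorescein probe at 18 nM. Inhibitors titrated over 0–1 mM. Kd derived from competitive fluorescence polarization. Probe affinity measured by enzyme dilutions in 50 mM sodium phosphate pH 7.0 at room temperature, in triplicate.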

[2] = test system: Mycobacterium tuberculosis; assay: Inhibition of reduced form of Mycobacterium tuberculosis UDP-galactopyranose mutase assessed as conversion of UDP-Galf to UDP-Galp at 0.5 mM using UDP-Galf as substrate compound incubated with enzyme at 5 mins after enzyme reduction with sodium dithionite by HPLC analysis relative to control
Procedure, shortened: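 Recombinant Mt UGM (60 nM) in 100 mM NaH₂PO₄ pH 7.4 at room temperature. Enzyme pre-incubated 5 min, then reduced with 12.5 mM sodium dithionite and incubated with or without inhibitor. UDP-α-Galf (25 µM final) added. Samples taken at five times and quenched in liquid N₂. Conversion to UDP-Galp quantified by C18 HPLC with UV detection at 262 nm.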

[3] = test system: Mycobacterium tuberculosis; assay: Antitubercular activity against Mycobacterium tuberculosis mc2 6230 assessed as inhibition of bacterial growth incubated for 7 days by broth dilution method; assay type: functional; settings: mc2 6230, 168 h
Procedure, shortened: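 Pantothenate-auxotrophic Mt mc²6230 grown in 7H9/OADC plus 109 µM pantothenic acid at 37°C without agitation. Broth microdilution started from culture at OD600 0.05. Twofold series covered 1.5–100 µg/ml. Plates were read after 7 days at 37°C. MIC is the lowest concentration with no visible turbidity change. Duplicates were run on three independent occasions.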

[4] = test system: Mycobacterium tuberculosis; assay: Displacement of UDP-fluorescein from non-reduced form of Mycobacterium tuberculosis UDP-galactopyranose mutase by fluorescence polarization assay relative to control; set-up: concentration or dose not given beside the values; settings: concentration not given here
Procedure, shortened: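 Single-point fluorescence polarization competition with inhibitor at 1 mM final. Non-reduced recombinant Mt UGM at 580 nM with 18 nM UDP-fluorescein probe. Read at room temperature in sodium phosphate buffer pH 7.0. Reported as percent inhibition; screening also done at 100 µM. Kd followed when inhibition at 1 mM exceeded 30%.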

[5] = test system: Mycobacterium tuberculosis; assay: Antitubercular activity against Mycobacterium tuberculosis mc2 6230 assessed as inhibition of bacterial growth at 30 ng/ml incubated for 7 days by broth dilution method; assay type: functional, organism-based
Procedure, shortened: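 Mt mc²6230 pantothenate auxotroph grown at 37°C static in 7H9 broth with OADC and 109 µM pantothenic acid. Log-phase culture diluted to OD600 0.05. Compound serially diluted 2-fold from a 10 mg/ml DMSO stock. Plates wrapped and incubated at 37°C for 7 days. Isoniazid served as positive control and DMSO as vehicle control. Growth was read visually as turbidity.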

Compound | pKd [1] | inhibition [4] [%] | further results
CCCCC#C/C=C1\Cn2c(c(I)c3cc4c(cc32)OCO4)C(=O)O1 | 4.23 |  | inhibition [2]: 60.2%; MIC [3]: 3.1 µg/mL (≈ 6.9 µM)
O=c1ccn([C@@H]2O[C@H](COP(=O)(O)OP(=O)(O)O[C@H]3O[C@@H]([C@H](O)CO)C(F)(F)C3(F)F)[C@@H](O)[C@H]2O)c(=O)[nH]1 | 4.28 |  | 
COC(=O)c1[nH]c2ccccc2c1I |  | 11.5 | 
COC(=O)c1cn(Cc2ccccc2)c2ccccc12 |  | 5.1 | 
CC1=C(c2ccoc2)C(=O)O/C1=C\C(C)C |  | 5.2 | 
C#CCn1c(C(=O)O)c(I)c2cc3c(cc21)OCO3 | 3.66 | 46.2 | 
C[N+](C)(C)CC(=O)N/N=C/c1ccc(O)c(O)c1 | 5.52 |  | 
O=C(O)C(Cc1ccc(I)cc1)NC1NC(c2ccc(Cl)c(Cl)c2)=CS1 (centres undefined) | 5.10 |  | 
COc1ccc2cc(C3=C(C)/C(=C/C(C)C)OC3=O)ccc2c1 |  | 7.4 | 
CC1=C(c2ccc(F)cc2)C(=O)O/C1=C\C(C)C |  | 9 | 
C#CCn1c(C(=O)O)c(I)c2ccccc21 |  | 7.4 | 
CC1=C(c2ccncc2)C(=O)O/C1=C\C(C)C |  | 3 | 
CCCCC#C/C=C1\Cn2c(c(I)c3ccccc32)C(=O)O1 | 4.18 |  | inhibition [2]: 72.9%; MIC [3]: 6.2 µg/mL (≈ 15.3 µM)
COC(=O)c1[nH]c2cc3c(cc2c1I)OCO3 |  | 23.1 | 
O=C1O/C(=C/I)Cn2c1c(I)c1cc(F)ccc12 |  | 19.1 | 
CC1=C(c2cc3ccccc3o2)C(=O)O/C1=C\C(C)C |  | 0 | 
CC1=C(c2ccc(-c3ccccc3)cc2)C(=O)O/C1=C\C(C)C |  | 19.2 | 
C#CCn1c(C(=O)O)c(I)c2cc(OC)ccc21 |  | 15 | 
O=C1O/C(=C/I)Cn2c1c(I)c1ccccc12 | 2.70 | 61.6 | 
C#CCn1c(C(=O)OC)cc2cc(F)ccc21 |  | 0 | 
C/C(I)=C1/Cn2c(c(I)c3ccccc32)C(=O)O1 |  | 14.9 | 
COC(=O)c1cc2ccccc2[nH]1 |  | 2 | 
CCCCC#C/C=C1\Cn2c(c(I)c3cc(OC)ccc32)C(=O)O1 | 4.21 |  | inhibition [2]: 95.5%; MIC [3]: 50 µg/mL (≈ 115 µM)
CC1=C(Br)C(=O)O/C1=C\C(C)C |  | 7.3 | 
O=C1O/C(=C(/I)c2ccccc2)Cn2c1c(I)c1ccccc12 |  | 22.8 | 
NNC(=O)c1ccncc1 |  |  | inhibition [5]: Active
